In ChEMBL document CHEMBL4350963, “Discovery and Lead-Optimization of 4,5-Dihydropyrazoles as Mono-Kinase Selective, Orally Bioavailable and Efficacious Inhibitors of Receptor Interacting Protein 1 (RIP1) Kinase” (J Med Chem, 2019):
In brackets after ≈: the same amount, converted by molar mass.

Legend:
[1] = Chromatographic hydrophobicity index, log D of the compound at pH 7.4 by reverse-phase HPLC analysis; assay type: physicochemical; conditions: buffer
How it was run: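 Log D at pH 7.4 was calculated from the retention time on a fast-gradient reverse-phase HPLC run.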

[2] = Cmax in rat at 2 mg/kg, po; assay type: ADME, organism-based; parameters: dose 2 mg/kg, route oral; conditions: in vivo
How it was run: (§1)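 Rat pharmacokinetics: the iv arm was dosed at 1 mg/kg in 5% DMSO/20% Cavitron aqueous solution. The oral arm was dosed at 2 mg/kg in 5% DMSO/6% Cavitron aqueous solution. Bioavailability was calculated non-crossover, from average exposures in separate oral and iv studies.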

[3] = Tmax in rat at 2 mg/kg, po; assay type: ADME, organism-based; conditions: in vivo
[4] = AUC (0 to infinity) in rat at 2 mg/kg, po; assay type: ADME, organism-based; parameters: dose 2 mg/kg, route oral, time infinity; conditions: in vivo; how it was run: as §1
[5] = Volume of distribution at steady state in rat at 1 mg/kg, iv; assay type: ADME, organism-based; conditions: in vivo, read-out: Vdss
[6] = AUC (0 to infinity) in rat at 1 mg/kg, iv; assay type: ADME, organism-based; parameters: dose 1 mg/kg, time infinity, route intravenous; conditions: in vivo; how it was run: as §1
[7] = Oral bioavailability in rat at 2 mg/kg; assay type: ADME, organism-based; conditions: in vivo
[8] = Solubility of the compound in fasted state simulated intestinal fluid measured after 4 hrs using crystalline sample; assay type: physicochemical
[9] = Time at which mouse plasma concentration stays above in vitro IC50 for RIP1 in mouse L929 cells assessed as reduction in TNFalpha/QVD-Oph-induced necroptosis in mouse at 10 mg/kg/day added to chow pellets; assay type: ADME, organism-based; conditions: in vivo
[10] = Time at which mouse plasma concentration stays above in vitro IC90 for RIP1 in mouse L929 cells assessed as reduction in TNFalpha/QVD-Oph-induced necroptosis in mouse at 100 mg/kg/day added to chow pellets; assay type: ADME, organism-based; conditions: in vivo
[11] = Unbound brain to blood concentration ratio in C57BL/6 mouse at 9.6 to 96 mg/kg/day added to chow pellets; assay type: ADME, organism-based; conditions: po, read-out: K(p,uu,brain)

Row | SMILES | chromatographic logD [1] | other results
1 | O=C(C1CCC1)N1N=CCC1c1ccccc1 (stereo unspecified) | 4.7 | –
2 | Cc1ccc(C2CC=NN2C(=O)C(C)(C)C)cc1 (stereo unspecified) | 6.4 | –
3 | CC(C)(C)C(=O)N1N=CCC1c1ccc(S(C)(=O)=O)cc1 (stereo unspecified) | 4.1 | –
4 | CC(C)(CN)C(=O)N1N=CCC1c1ccccc1 (stereo unspecified) | 1.4 | –
5 | C[C@@H]1C=NN(C(=O)C(C)(C)C)[C@@H]1c1ccccc1 | 6.5 | –
6 | CC(C)(C)C(=O)N1N=CCC1c1cocn1 (stereo unspecified) | 3 | Cmax [2]: 345 ng/mL; Tmax [3]: 5 min; AUC(0-inf) [4]: 200 ng·h/mL
7 | O=C(C1CCN(c2ccncn2)CC1)N1N=CC[C@H]1c1ccccc1 | 3.2 | –
8 | CC(C)(C)C(=O)N1N=CCC1c1cccnc1 (stereo unspecified) | 3.2 | Cmax [2]: 360 ng/mL; Tmax [3]: 5 min; AUC(0-inf) [4]: 260 ng·h/mL
9 | CC(C)(C)C(=O)N1N=CCC1c1cc[nH]n1 (stereo unspecified) | 2.7 | –
10 | CC(C)(C)C(=O)N1N=CCC1c1c[nH]cn1 (stereo unspecified) | 1.7 | –
11 | CC(C)(C)C(=O)N1N=CCC1c1ccncc1 (stereo unspecified) | 3.2 | –
12 | O=C(C1CCCCC1)N1CCC(C(=O)N2N=CCC2c2ccccc2)CC1 (stereo unspecified) | 5.4 | –
13 | N#Cc1cnc(N2CCC(C(=O)N3N=CC[C@H]3c3cc(F)cc(F)c3)CC2)cn1 | 5.2 | Cmax [2]: 73 ng/mL; Tmax [3]: 38 min; Vd [5]: 6.1 L/kg; AUC(0-inf) [6]: 400 ng·h/mL; bioavailability [7]: 99%
14 | CC(C)(CO)C(=O)N1N=CCC1c1ccccc1 (stereo unspecified) | 3.4 | –
15 | O=C(c1ccncc1)N1N=CCC1c1ccccc1 (stereo unspecified) | 2.7 | –
16 | CN1CCC(C2CC=NN2C(=O)C(C)(C)C)CC1 (stereo unspecified) | 1.4 | –
17 | O=C(C1CCN(c2ccccn2)CC1)N1N=CC[C@H]1c1ccccc1 | 5.1 | –

Row | SMILES | chromatographic logD [1] | other results
18 | Cc1nnc(N2CCC(C(=O)N3N=CC[C@H]3c3ccccc3)CC2)o1 | 3.2 | Vd [5]: 1.6 L/kg; AUC(0-inf) [6]: 800 ng·h/mL
19 | O=C(C1CCN(c2ncccn2)CC1)N1N=CC[C@H]1c1ccccc1 | 4.7 | –
20 | CC(C)(C)C(=O)N1CCSC1c1ccccc1 (stereo unspecified) | 5.6 | –
21 | O=C(C1CCCC1)N1N=CCC1c1ccccc1 (stereo unspecified) | 5.4 | –
22 | CC(C)(C)C(=O)N1CCNCC1c1ccccc1 (stereo unspecified) | 2.5 | –
23 | O=C(C1CCN(C(=O)C(F)(F)F)CC1)N1N=CCC1c1ccccc1 (stereo unspecified) | 4.9 | –
24 | CC(C)(C)C(=O)n1nccc1-c1ccccc1 | 8.3 | –
25 | CC(C)(C)C(=O)N1CCOCC1c1ccccc1 (stereo unspecified) | 4.7 | –
26 | O=C(c1c[nH]nn1)N1CCC(C(=O)N2N=CCC2c2ccccc2)CC1 (stereo unspecified) | 2 | Vd [5]: 1.3 L/kg; AUC(0-inf) [6]: 450 ng·h/mL
27 | CC(C)(C)C(=O)N1N=CCC1C1CCCC1 (stereo unspecified) | 6.7 | –
28 | O=C(C1CCCCC1)N1N=CCC1c1ccccc1 (stereo unspecified) | 5.9 | –
29 | CC(C)(C)C(=O)N1N=CCC1C1CCOCC1 (stereo unspecified) | 4.1 | –
30 | O=C(C1CCOCC1)N1N=CCC1c1ccccc1 (stereo unspecified) | 3.1 | Cmax [2]: 95 ng/mL; Tmax [3]: 5 min; AUC(0-inf) [4]: 44 ng·h/mL
31 | CC(=O)N1CCC(C(=O)N2N=CC[C@H]2c2ccccc2)CC1 | 2.5 | solubility thermodynamic at 4 h [8]: 7400 µg/mL (≈ 24.7 mM); Cmax [2]: 795 ng/mL; Tmax [3]: 30 min; AUC(0-inf) [4]: 1600 ng·h/mL; Vd [5]: 1.7 L/kg; AUC(0-inf) [6]: 420 ng·h/mL
32 | O=C(C1CCOC1)N1N=CCC1c1ccccc1 (stereo unspecified) | 3 | –
33 | Cc1ccc(C2CC=NN2C(=O)C(C)(C)C)cc1F (stereo unspecified) | 6.6 | –
34 | N#Cc1cc(N2CCC(C(=O)N3N=CC[C@H]3c3cc(F)cc(F)c3)CC2)ncn1 | 5 | Cmax [2]: 215 ng/mL; Tmax [3]: 30 min; Vd [5]: 4.6 L/kg; AUC(0-inf) [6]: 410 ng·h/mL; bioavailability [7]: 88%; Time [9]: > 24 h; Time [10]: > 24 h; Kp uu [11]: 2.5
